In ChEMBL document CHEMBL3779834, “Prenylated Acylphloroglucinols with Leishmanicidal Activity from the Fern Elaphoglossum lindbergii” (J Nat Prod, 2016):
pIC50: −log10 of the molar value.

Legend:
Leishmania braziliensis = assay: Leshmanicidal activity against promastigote stage of Leishmania braziliensis strand M2904 C192 RJA after 72 hrs by XTT-based microplate reader analysis; type: functional, organism-based
In short: (§1)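 Log-phase promastigotes, grown at 26 °C in Schneider's insect medium (pH 6.8) with 10% heat-inactivated FBS, seeded at 1 × 10^6 parasites/mL. Test substances in DMSO at 0.75−100 μg/mL, 72 h at 26 °C. XTT (1 mg/mL) with PMS (0.06 mg/mL) added, further 4 h at 26 °C, OD read at 450 nm. DMSO 1% negative, amphotericin B 0.5 μg/mL positive control. IC50 = 50% viability decrease, mean ± standard error.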

Leishmania amazonensis = assay: Leshmanicidal activity against promastigote stage of Leishmania amazonensis clone 1 AML MHOM/BR/76/LTB-012 after 72 hrs by XTT-based microplate reader analysis; type: functional, organism-based; settings: clone 1 AML MHOM/BR/76/LTB-012, 72 h; in short: as §1

Structure (SMILES)	pIC50 (Leishmania braziliensis)	pIC50 (Leishmania amazonensis)	IC50 (Leishmania braziliensis)	IC50 (Leishmania amazonensis)
CCCCCC(=O)C1=C(O)[C@@](C)(CC=C(C)C)C(O)=C(Cc2c(O)c(CC=C(C)C)c(OC)c(C(=O)CCCCC)c2O)C1=O	4.18	3.82	–	–
CCCC(=O)C1=C(O)[C@@](C)(CC=C(C)C)C(O)=C(Cc2c(O)c3c(c(C(=O)CCC)c2O)OC(C)(C)C=C3)C1=O	4.87	4.79	–	–
CCCCCC(=O)C1=C(O)[C@@](C)(CC=C(C)C)C(O)=C(Cc2c(O)c3c(c(C(=O)CCC)c2O)OC(C)(C)C=C3)C1=O	4.52	4.28	–	–
CCCCCC(=O)C1=C(O)[C@@](C)(CC=C(C)C)C(O)=C(Cc2c(O)c(CC3=C(O)[C@](C)(CC=C(C)C)C(O)=C(C(=O)CCCCC)C3=O)c(O)c(C(=O)CCC)c2O)C1=O	–	–	> 100 µg/mL	> 100 µg/mL
CCCCCC(=O)c1c(O)c(CC2=C(O)[C@](C)(CC=C(C)C)C(O)=C(C(=O)CCC)C2=O)c(O)c(CC2=C(O)[C@](C)(CC=C(C)C)C(O)=C(C(=O)CCC)C2=O)c1O	4.06	–	–	> 100 µg/mL
C[C@@H]1[C@H](O)[C@@H](C)/C=C/C=C/C=C/C=C/C=C/C=C/C=C/[C@H](O[C@@H]2O[C@H](C)[C@@H](O)[C@H](N)[C@@H]2O)C[C@@H]2O[C@](O)(C[C@@H](O)C[C@@H](O)[C@H](O)CC[C@@H](O)C[C@@H](O)CC(=O)O[C@H]1C)C[C@H](O)[C@H]2C(=O)O [AMPHOTERICIN B]	6.92	6.96	–	–
